Experimental data collected from several papers.
Protocols differ between the studies behind these lines.
Target: Serine/threonine-protein kinase LATS1 (LATS1, Homo sapiens, UniProt O95835)
Residues used in one study (O95835 1-1130): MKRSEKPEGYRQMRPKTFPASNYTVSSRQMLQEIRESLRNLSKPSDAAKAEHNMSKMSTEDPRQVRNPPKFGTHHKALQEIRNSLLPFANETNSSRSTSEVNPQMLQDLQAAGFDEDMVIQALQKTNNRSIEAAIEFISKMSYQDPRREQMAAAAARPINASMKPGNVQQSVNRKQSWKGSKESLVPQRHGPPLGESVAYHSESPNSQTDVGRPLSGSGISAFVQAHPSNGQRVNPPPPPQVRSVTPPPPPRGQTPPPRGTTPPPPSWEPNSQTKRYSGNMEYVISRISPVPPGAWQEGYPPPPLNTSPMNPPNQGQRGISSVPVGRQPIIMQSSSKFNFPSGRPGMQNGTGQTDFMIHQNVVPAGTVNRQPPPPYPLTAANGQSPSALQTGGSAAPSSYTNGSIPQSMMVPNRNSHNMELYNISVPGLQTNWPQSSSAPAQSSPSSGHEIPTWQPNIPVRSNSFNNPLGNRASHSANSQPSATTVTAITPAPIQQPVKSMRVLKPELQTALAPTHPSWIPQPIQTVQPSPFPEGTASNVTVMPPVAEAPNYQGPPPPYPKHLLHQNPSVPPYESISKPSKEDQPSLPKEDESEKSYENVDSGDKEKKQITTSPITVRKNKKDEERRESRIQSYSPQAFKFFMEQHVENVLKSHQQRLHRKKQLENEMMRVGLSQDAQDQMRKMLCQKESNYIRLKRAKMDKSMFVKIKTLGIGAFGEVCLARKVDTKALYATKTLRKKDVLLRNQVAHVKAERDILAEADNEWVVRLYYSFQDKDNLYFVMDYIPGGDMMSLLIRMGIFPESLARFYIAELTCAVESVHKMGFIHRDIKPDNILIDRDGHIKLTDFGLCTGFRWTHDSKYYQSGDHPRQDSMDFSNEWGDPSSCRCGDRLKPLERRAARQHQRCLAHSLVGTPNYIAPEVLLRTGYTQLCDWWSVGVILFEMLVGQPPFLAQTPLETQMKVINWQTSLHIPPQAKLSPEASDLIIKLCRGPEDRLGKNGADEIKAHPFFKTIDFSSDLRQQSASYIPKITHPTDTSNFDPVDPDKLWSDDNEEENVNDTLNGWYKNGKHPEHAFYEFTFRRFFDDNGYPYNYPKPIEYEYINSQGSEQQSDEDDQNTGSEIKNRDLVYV

| Structure (SMILES) | test | conditions | quantity | value |
| --- | --- | --- | --- | --- |
| Cc1cc(-c2ccnc3[nH]cc(F)c23)cc(F)c1[C@@]1(O)[C@H](C)CN(C2CCS(=O)(=O)CC2)C[C@@H]1C | binding, TR-FRET |  | residence time | 9.1 min |
| CC#CC(=O)N1CCC[C@H]1c1nc(-c2ccc(C(=O)Nc3ccccn3)cc2)c2c(N)nccn12 | enzyme activity, inhibitor | 1 µM | inhibition | 7% |
| C1=C/COCc2cc(ccc2OCCN2CCCC2)Nc2nccc(n2)-c2cccc(c2)COC/1 | binding | 0.1 µM | remaining binding | 100% |
| C=CC(=O)N1CCC([C@@H]2CCNc3c(C(N)=O)c(-c4ccc(Oc5ccccc5)cc4)nn32)CC1 | enzyme activity, inhibitor | 1 µM | inhibition | 0% |
| CN1CCN(C(=O)c2ccc(NC(=O)Nc3ccc(N(C)c4ccnc(Nc5ccc(CS(C)(=O)=O)cc5)n4)cc3)cc2)CC1 | binding | 1 µM | remaining binding | 68% |
| CCCCC(=O)Nc1ccc(-c2ccc3ncn(CCC)c(=O)c3c2)cn1 | binding, competition with immobilised ligand | 0.5 µM | remaining binding | 86% |
| C[C@H]1CC[C@H](n2c3cnccc3c3cnc(Nc4ccc5c(n4)CCN(C(=O)CO)C5)nc32)CC1 | cell-free assay | 1 µM | remaining signal | 47% |
| Cc1cc(-c2ccnc3[nH]cc(F)c23)cc(F)c1[C@@]1(O)[C@H](C)CN(C(=O)CN)C[C@@H]1C | binding, TR-FRET |  | residence time | 7.3 min |
